Data reported in ChEMBL document CHEMBL1140875, “DNA photocleavage by porphyrin-polyamine conjugates” (Bioorg Med Chem, 2009).
Activity calls are given as the source filed them. The calls are words filed in the database; no cut-off is given here.

Assays:
Escherichia coli [1] = experiment: Induction of DNA photocleavage activity in Escherichia coli pBR322 plasmid assessed as linear DNA form at 10 uM after 120 mins irradiation at 2.5 mW/cm2 by gel electrophoresis
Method in brief: (§1)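 Supercoiled pBR322 (0.25 µg in 10 µL) in 3 mM Tris–HCl, 0.3 mM EDTA, pH 8.0 at 25 °C, with 10 µM porphyrin. White light at 2.5 mW/cm2 from an 18 W lamp 4 cm away, for 15–120 min. Controls without porphyrin and/or without light. Products run on 0.7% non-denaturing agarose, SYBRsafe stain, transilluminator at 312 nm. Supercoiled, nicked and linear forms quantified as %.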

Escherichia coli [2] = experiment: Induction of DNA photocleavage activity in Escherichia coli pBR322 plasmid assessed as supercoiled DNA form at 10 uM after 90 mins irradiation at 2.5 mW/cm2 by gel electrophoresis; method in brief: as §1
[3] = Photostability assessed as residual absorbance at 2.5 mW/cm2 irradiation for 60 mins; format: physicochemical; details: read-out: Stability
Escherichia coli [4] = experiment: Induction of DNA photocleavage activity in Escherichia coli pBR322 plasmid assessed as nicked DNA form at 10 uM after 30 mins irradiation at 2.5 mW/cm2 by gel electrophoresis; method in brief: as §1
[5] = Induction of singlet oxygen production at 1 uM after irradiation at 10 mW/cm2 in presence of 1,3-diphenylisobenzofuran; format: physicochemical
Method in brief: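 Photosensitizer at 10^-6 M with DPBF at 6 × 10^-5 M in DMF/H2O (9/1). Illuminated at room temperature for 30 min with two 30 W white bulbs, 10 mW/cm2. DPBF absorbance decay read at 415 nm every 3 min.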

Escherichia coli [6] = experiment: Induction of DNA photocleavage activity in Escherichia coli pBR322 plasmid assessed as linear DNA form at 10 uM after 90 mins irradiation at 2.5 mW/cm2 by gel electrophoresis; method in brief: as §1
[7] = Photostability assessed as residual absorbance at 2.5 mW/cm2 irradiation for 30 mins; format: physicochemical; details: read-out: Stability
Escherichia coli [8] = experiment: Induction of DNA photocleavage activity in Escherichia coli pBR322 plasmid assessed as supercoiled DNA form at 10 uM after 15 mins irradiation at 2.5 mW/cm2 by gel electrophoresis; method in brief: as §1
Escherichia coli [9] = experiment: Induction of DNA photocleavage activity in Escherichia coli pBR322 plasmid assessed as supercoiled DNA form at 10 uM after 30 mins irradiation at 2.5 mW/cm2 by gel electrophoresis; method in brief: as §1
Escherichia coli [10] = experiment: Induction of DNA photocleavage activity in Escherichia coli pBR322 plasmid assessed as nicked DNA form at 10 uM after 60 mins irradiation at 2.5 mW/cm2 by gel electrophoresis; method in brief: as §1
[11] = Lipophilicity, log P of the compound; format: physicochemical; details: octanol/water
Method in brief: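 1-Octanol/water partition at 25 °C with equal 3 mL phases and dye at 300 µM. Mixture vortexed and centrifuged. Aqueous and organic aliquots each diluted into MeOH, and dye concentration in each phase measured by absorption spectroscopy.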

Escherichia coli [12] = experiment: Induction of DNA photocleavage activity in Escherichia coli pBR322 plasmid assessed as nicked DNA form at 10 uM after 15 mins irradiation at 2.5 mW/cm2 by gel electrophoresis; method in brief: as §1
Escherichia coli [13] = experiment: Induction of DNA photocleavage activity in Escherichia coli pBR322 plasmid assessed as supercoiled DNA form at 10 uM after 60 mins irradiation at 2.5 mW/cm2 by gel electrophoresis in presence of mannitol
Method in brief: (§2)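 pBR322 (0.25 µg) in 3 mM Tris–HCl, 0.3 mM EDTA, pH 8.0 with 10 µM porphyrin, irradiated 60 min in the presence of 100 mM sodium azide (singlet oxygen quencher) or 100 mM mannitol (hydroxyl radical scavenger). Controls without porphyrin, ± irradiation, with each additive. Read-out by agarose gel electrophoresis.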

Escherichia coli [14] = experiment: Induction of DNA photocleavage activity in Escherichia coli pBR322 plasmid assessed as supercoiled DNA form at 10 uM after 60 mins irradiation at 2.5 mW/cm2 by gel electrophoresis in presence of sodium azide; method in brief: as §2
Escherichia coli [15] = experiment: Induction of DNA photocleavage activity in Escherichia coli pBR322 plasmid assessed as nicked DNA form at 10 uM after 60 mins irradiation at 2.5 mW/cm2 by gel electrophoresis in presence of sodium azide; method in brief: as §2
DNA = experiment: Binding affinity to calf thymus DNA at 4 uM in phosphate buffer of pH 7.4 by UV-vis spectroscopy; format: nucleic-acid assay; details: Bos taurus
Method in brief: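 Porphyrin held at 4 × 10^-6 M in PBS pH 7.4 and read by UV–vis at the Soret maximum. Calf thymus DNA titrated in at base-pair concentrations from 1.2 × 10^-6 to 1.2 × 10^-5 M, base pair/porphyrin ratio 0.2 to 3. Change in the Soret band followed.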

Escherichia coli [16] = experiment: Induction of DNA photocleavage activity in Escherichia coli pBR322 plasmid assessed as supercoiled DNA form at 10 uM after 120 mins irradiation at 2.5 mW/cm2 by gel electrophoresis; method in brief: as §1
Escherichia coli [17] = experiment: Induction of DNA photocleavage activity in Escherichia coli pBR322 plasmid assessed as nicked DNA form at 10 uM after 60 mins irradiation at 2.5 mW/cm2 by gel electrophoresis in presence of mannitol; method in brief: as §2
Escherichia coli [18] = experiment: Induction of DNA photocleavage activity in Escherichia coli pBR322 plasmid assessed as nicked DNA form at 10 uM after 90 mins irradiation at 2.5 mW/cm2 by gel electrophoresis; method in brief: as §1
[19] = Photostability assessed as residual absorbance at 2.5 mW/cm2 irradiation for 45 mins; format: physicochemical; details: read-out: Stability
Escherichia coli [20] = experiment: Induction of DNA photocleavage activity in Escherichia coli pBR322 plasmid assessed as nicked DNA form at 10 uM by gel electrophoresis; method in brief: as §1
[21] = Photostability assessed as residual absorbance at 2.5 mW/cm2 irradiation for 15 mins; format: physicochemical; details: read-out: Stability
Escherichia coli [22] = experiment: Induction of DNA photocleavage activity in Escherichia coli pBR322 plasmid assessed as nicked DNA form at 10 uM after 120 mins irradiation at 2.5 mW/cm2 by gel electrophoresis; method in brief: as §1
Escherichia coli [23] = experiment: Induction of DNA photocleavage activity in Escherichia coli pBR322 plasmid at 10 uM after irradiation for 2 hrs by gel electrophoresis
Escherichia coli [24] = experiment: Induction of DNA photocleavage activity in Escherichia coli pBR322 plasmid assessed as supercoiled DNA form at 10 uM by gel electrophoresis
Escherichia coli [25] = experiment: Induction of DNA photocleavage activity in Escherichia coli pBR322 plasmid assessed as supercoiled DNA form at 10 uM after 60 mins irradiation at 2.5 mW/cm2 by gel electrophoresis; method in brief: as §1
Escherichia coli [26] = experiment: Induction of DNA photocleavage activity in Escherichia coli pBR322 plasmid assessed as linear DNA form at 10 uM after 60 mins irradiation at 2.5 mW/cm2 by gel electrophoresis; method in brief: as §1

Activity (Escherichia coli [1]) [%] | Activity (Escherichia coli [2]) [%] | remaining at 1 h [3] [%] | Activity (Escherichia coli [4]) [%] | Activity [5] | Activity (Escherichia coli [6]) [%] | remaining at 0.5 h [7] [%] | Activity (Escherichia coli [8]) [%] | Activity (Escherichia coli [9]) [%] | Activity (Escherichia coli [10]) [%] | logP [11] | Activity (Escherichia coli [12]) [%] | Activity (Escherichia coli [16]) [%] | Activity (Escherichia coli [18]) [%] | remaining at 0.75 h [19] [%] | Activity (Escherichia coli [20]) [%] | remaining at 0.25 h [21] [%] | Activity (Escherichia coli [22]) [%] | Activity (Escherichia coli [24]) [%] | Activity (Escherichia coli [25]) [%] | SMILES | also measured
4 | 12 | 97 | 64 | Active | 4 | 99 | 46 | 36 | 78 | -0.12 | 54 | 5 | 84 | 98 | 36 | 100 | 90 | 78 | 22 | C=CC1=C(C)c2cc3[nH]c(cc4nc(cc5[nH]c(cc1n2)c(C)c5CCC(=O)NCCCCC(=O)N(CCCN)CCCCN)C(CCC(=O)NCCCCC(=O)N(CCCN)CCCCN)=C4C)c(C)c3C=C | Activity (Escherichia coli [13]): 42%; Activity (Escherichia coli [14]): 58%; Activity (Escherichia coli [15]): 42%; Activity (DNA): Active; Activity (Escherichia coli [17]): 58%; Activity (Escherichia coli [23]): Active
10 | 43 | 97 | 36 | Active | 7 | 99 | 72 | 64 | 39 | -2.02 | 28 | 39 | 50 | 98 | 16 | 100 | 51 | 84 | 59 | NCCCCN(CCCN)C(=O)CCCCNC(=O)c1ccc(-c2c3nc(c(-c4ccc(C(=O)NCCCCC(=O)N(CCCN)CCCCN)cc4)c4ccc([nH]4)c(-c4ccc(C(=O)NCCCCC(=O)N(CCCN)CCCCN)cc4)c4nc(c(-c5ccc(C(=O)NCCCCC(=O)N(CCCN)CCCCN)cc5)c5ccc2[nH]5)C=C4)C=C3)cc1 | Activity (DNA): Active; Activity (Escherichia coli [26]): 2%
– | 71 | 99 | 25 | Active | – | 100 | 73 | 75 | 28 | 0.11 | 27 | 78 | 29 | 100 | 27 | 100 | 22 | 73 | 72 | Cc1cc(C)c(-c2c3nc(c(-c4ccc(C(=O)NCCCCC(=O)N(CCCN)CCCCN)cc4)c4ccc([nH]4)c(-c4c(C)cc(C)cc4C)c4nc(c(-c5ccc(C(=O)NCCCCC(=O)N(CCCN)CCCCN)cc5)c5ccc2[nH]5)C=C4)C=C3)c(C)c1 | –
15 | 38 | 97 | 43 | Active | 9 | 100 | 66 | 57 | 51 | -2.83 | 34 | 11 | 53 | 99 | 15 | 100 | 75 | 85 | 40 | NCCCNCCCCN(CCCN)C(=O)CCCCNC(=O)c1ccc(-c2c3nc(c(-c4ccc(C(=O)NCCCCC(=O)N(CCCN)CCCCNCCCN)cc4)c4ccc([nH]4)c(-c4ccc(C(=O)NCCCCC(=O)N(CCCN)CCCCNCCCN)cc4)c4nc(c(-c5ccc(C(=O)NCCCCC(=O)N(CCCN)CCCCNCCCN)cc5)c5ccc2[nH]5)C=C4)C=C3)cc1 | Activity (DNA): Active; Activity (Escherichia coli [26]): 8%
2 | 1 | 97 | 74 | Active | 2 | 100 | 45 | 26 | 93 | -0.51 | 55 | 1 | 97 | 100 | 34 | 100 | 97 | 81 | 7 | C=CC1=C(C)c2cc3[nH]c(cc4nc(cc5[nH]c(cc1n2)c(C)c5CCC(=O)NCCCCC(=O)N(CCCN)CCCCNCCCN)C(CCC(=O)NCCCCC(=O)N(CCCN)CCCCNCCCN)=C4C)c(C)c3C=C | Activity (Escherichia coli [13]): 32%; Activity (Escherichia coli [14]): 51%; Activity (Escherichia coli [15]): 49%; Activity (DNA): Active; Activity (Escherichia coli [17]): 68%; Activity (Escherichia coli [23]): Active
– | 72 | 98 | 28 | Active | – | 99 | 70 | 72 | 30 | 0.07 | 30 | 71 | 28 | 99 | 30 | 100 | 29 | 70 | 70 | Cc1cc(C)c(-c2c3nc(c(-c4ccc(C(=O)NCCCCC(=O)N(CCCN)CCCCNCCCN)cc4)c4ccc([nH]4)c(-c4c(C)cc(C)cc4C)c4nc(c(-c5ccc(C(=O)NCCCCC(=O)N(CCCN)CCCCNCCCN)cc5)c5ccc2[nH]5)C=C4)C=C3)c(C)c1 | –
